# Screens from PubChem.
# S1P3 ag – agonists of human S1P3 receptor; AID 373; activation, % at 4.5 µM; actives 0.1% (n = 60,000); Q99500; S1P3 NFAT-BLA reporter cells, agonism, FRET ratio; relative to 1 µM S1P, basal subtracted;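 active = activation above the screen-wide mean plus 3 SD, cut at about 4.5% in these data, passing the limit was not always enough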
#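 Assay system: stable CHO line with human S1P3, Gα16, NFAT-BLA reporter; Detection: FRET β-lactamase substrate fluorescence, excitation 405 nm, 460/535 nm emission ratio, background-subtracted; Read-out: percent activation versus median 1 µM S1P response, basal-subtracted, per plate; Incubation: cells plated overnight, compound 4 h 37 °C, substrate 2 h RT.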
# 5HT1E ag – agonists of human 5-HT1E serotonin receptor. CHO 5-HT1E Ga15 NFAT-bla reporter, FRET; 0% DMSO wells, 100% control agonist wells. actives 0.69% (n = 65,000). activation, % at 6 µM. P28566;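 active = activation above a set limit, the screen-wide mean activation plus 3 SD, cut at about 8.5% in these data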;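 note: 100% = positive control agonist at 1 µM giving full maximal response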
# 5HT1a ag – agonists of human 5-HT1a serotonin receptor; activation, % at 10 µM; P08908; CHO 5-HT1a Ga15 NFAT-bla reporter, FRET ratio; 0% basal, 100% maximal reference agonist; actives 0.56% (n = 65,000);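 active = activation above the screen-wide mean activation plus 3 SD, cut at about 19% in these data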;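 note: 0% = DMSO wells and 100% = 5-CT at EC100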
# Target sequence (P08908 whole entry, looked up): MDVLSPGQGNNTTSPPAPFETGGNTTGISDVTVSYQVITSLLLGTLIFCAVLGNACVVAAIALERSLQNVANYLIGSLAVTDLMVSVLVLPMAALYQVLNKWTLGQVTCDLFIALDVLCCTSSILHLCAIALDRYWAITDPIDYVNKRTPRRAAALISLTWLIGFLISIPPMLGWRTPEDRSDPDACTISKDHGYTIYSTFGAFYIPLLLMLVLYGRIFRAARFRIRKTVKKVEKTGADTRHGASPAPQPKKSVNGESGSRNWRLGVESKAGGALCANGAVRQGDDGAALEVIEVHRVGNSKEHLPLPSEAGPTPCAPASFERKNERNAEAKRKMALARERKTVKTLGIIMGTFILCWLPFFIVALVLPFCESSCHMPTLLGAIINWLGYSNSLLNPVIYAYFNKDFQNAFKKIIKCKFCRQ
# HTR1E antagonist – blocks the human 5-HT1E serotonin receptor | P28566 | AID 571 | actives 0.99% (n = 65,000) | CHO 5-HT1E Ga15 NFAT-bla reporter, FRET, antagonist | inhibition, % at 6 µM;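 active = inhibition above a set limit, the mean inhibition across every tested compound plus 3 SD, cut at about 29% in these data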;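 note: signal is the 460 over 535 nm emission ratio of beta-lactamase substrate; 0% = agonist plus DMSO wells and 100% = wells without agonist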
# S1P1 ag-PAM – activates or potentiates agonism at human S1P1 receptor; P21453; S1P1 CRE-bla cells, forskolin, beta-lactamase FRET, potentiator mode; S1P1 agonist co-added at EC20, 2 nM; 100% = saturating reference agonist, 0% = basal; activation, % at 9.5 µM; actives 0.57% (n = 56,000); AID 449;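 active = activation above a cutoff set at the mean activation of all tested compounds plus 3 SD, cut at about 54% in these data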;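 note: forskolin at 4 µM as EC80 and the EC20 agonist is SEW2871; 100% = SEW2871 at its EC100 plus forskolin at EC80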
# 5HT1a antag – antagonists of human 5-HT1a serotonin receptor. CHO 5-HT1a Ga15 NFAT-bla reporter, antagonist mode. inhibition, % at 10 µM. actives 0.68% (n = 62,000);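 active = inhibition above the mean of all tested compounds plus 3 SD, cut at about 43% in these data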;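 note: receptor stimulated by 5-CT agonist at 100 nM near EC80; beta-lactamase reporter measured by ratiometric fluorescence of a cleavable substrate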
# * hit, by the source's call; . = no result shown. Rows were chosen to be rich in hits. Some 3% of all compounds tested hit in one or more screens of this group.
SMILES,S1P3 ag,5HT1E ag,5HT1a ag,HTR1E antagonist,S1P1 ag-PAM,5HT1a antag
O=C(NCCc1c[nH]c2ccccc12)C1CCN(c2nnc(N3CCCC3=O)s2)CC1,0,46*,0,-8,-23,6
CN(C)c1ccc(/C=C/C(O)=C2/C(=O)N(C)C3(C)CC2c2ccccc2O3)cc1 (stereo not given),-1,3,12,53*,-6,54*
O=C(CN1CCN(c2ccc(Cl)cc2)CC1)c1ccc2c(c1)OCO2,-1,15*,-3,15,-84,5
COC(=O)C(C)Sc1nc2c(c(=O)n1-c1ccccc1)SCC2 (stereo not given),.,-1,36*,5,.,-10
COC(=O)c1ccc(Oc2cc(C)nc(-n3nc(C)cc3C)n2)cc1,0,-1,-3,90*,-15,65*
Oc1ccc(CN2CCN(Cc3ccccc3)CC2)c2cccnc12,-1,1,-3,30*,-11,20
COc1ccc(Cl)cc1C(=O)NCCc1ccc(S(=O)(=O)NC(=O)NC2CCCCC2)cc1,-4,-1,2,5,33,.
FC(F)(F)c1cccc(N2CCN(Cc3cccnc3)CC2)c1,-1,4,0,-3,-8,-2
COC(=O)c1ccccc1NC(=O)NCc1ccc2c(c1)OCO2,0,-1,17,31*,6,17
Cc1noc(C)c1CSc1nc2ccccc2c(=O)n1-c1ccc(F)cc1F,-2,0,0,21,-4,46*
CCn1c(SCCOc2ccc(Cl)cc2)nnc1-c1cccs1,-1,0,-1,-5,-10,11
COc1ccc(CNC(=O)c2cc3c(C)nc4ccccc4c3o2)c(OC)c1,-2,0,2,16,94*,17
CCOC(=O)C(NC(=O)CC)(Nc1ccc(S(=O)(=O)Nc2ncccn2)cc1)C(F)(F)F (stereo not given),0,0,-2,0,-6,-8
CCOC(=O)Cn1c(C)nc2ccccc21,-1,0,1,0,.,-10
COc1cccc(CNC(=O)C2CCCN(S(=O)(=O)c3cnc[nH]3)C2)c1 (stereo not given),0,0,-1,2,-17,-1
Cc1oc(-c2ccc(Cl)cc2)nc1CN1CCC(C(=O)N2CCc3ccccc3C2)CC1,-2,1,32*,-2,3,-15
O=C1CCCCCN1Cc1nnc(SCc2nc3ccccc3s2)n1-c1ccccn1,.,-1,2,-6,.,4
C=CCn1c(SCC(=O)Nc2sccc2C(N)=O)nc2sc(C)c(C)c2c1=O,2,1,6,33*,-35,-1
O=C(CCSc1nnc2scc(-c3ccccc3)n12)NCc1ccc2c(c1)OCO2,0,-1,1,18,-38,3
CCOC(=O)N1CCC(Nc2c(-c3ccc(C)c(C)c3)c(=O)c2=O)CC1,1,0,-3,1,20,3
COc1ccc(C(=O)N2CCc3cc(OC)c(OC)cc3C2)cc1OC,0,0,-1,11,-6,3
O=C(C1CCCN(S(=O)(=O)c2ccc(Br)s2)C1)N1CCCCCC1 (stereo not given),.,-1,37*,2,.,6
CSc1nc2[nH]c3c(c2c2nnnn12)CCCC3,-4,-1,1,36*,-35,.
O=C1c2[nH]nc(-c3ccccc3O)c2C(c2ccccc2)N1Cc1ccco1 (stereo not given),-2,0,2,-8,-10,44*
CC(=O)C1=C(O)C(=O)N(Cc2ccccc2)C1c1cccs1 (stereo not given),.,0,-3,-36,.,-4
SMILES,S1P3 ag,5HT1E ag,5HT1a ag,HTR1E antagonist,S1P1 ag-PAM,5HT1a antag
COc1ccc(C2=NOC(C(=O)Nc3cc(Br)ccc3O)C2)cc1OC (stereo not given),0,1,2,37*,-17,10
Cc1nc(SCC(=O)NCc2ccco2)c2c(C)c(C)sc2n1,1,0,-1,6,-7,-6
COC(=O)c1[nH]c2cc(C)ccc2c1NC(=O)CN1CCCc2ccccc21,0,2,265*,-2,-4,18
COc1ccccc1Oc1cc(C#N)c(C#N)cc1-n1nnc2ccccc21,20*,-1,0,7,15,49*
CCCCn1c(=S)[nH]c2c(oc3ccc(Cl)cc32)c1=O,.,6,1,0,.,2
COc1ccc(-c2nn3c(-c4cccc(C)c4)nnc3s2)cc1OC,0,2,3,18,-68,-19
COc1cccc(CNc2nc3ccccc3n2CCN2CCCCC2)c1OC,-2,1,-2,4,-9,43*
COc1ccc(Cn2c3nc4ccccc4nc3c3c(=O)n(Cc4ccco4)cnc32)cc1,-2,0,-4,25,22,23
O=C(Nc1ccc(N2CCOCC2)c(Cl)c1)c1cccnc1,0,-1,-3,6,-3,8
COC(=O)/C(=C1/Oc2cc(C)oc(=O)c2S1)C(F)(F)F,-9,0,-1,78*,48,.
O=C(Nc1ccc(N2CCOCC2)c(Cl)c1)c1cccc(F)c1,-1,0,-3,5,88*,2
CCOC(=O)Nc1ccc2c(c1)N(C(=O)N(C)C)c1ccccc1CC2,-1,0,1,6,-15,18
CN=Cc1sc2ccccc2c1O,-1,1,1,6,-4,3
CS(=O)(=O)c1nc(-c2cccs2)cc(C(F)(F)F)n1,.,2,-13,106*,.,110*
CCOc1ccccc1Nc1ccc(C(=O)O)cc1NC(C)=O,-1,0,-4,-4,-18,0
CCN(CC)CCOc1cccc(C(C)C)c1,0,13*,-1,4,-13,6
CCc1nc(N)c(C#N)c(-c2ccncc2)c1C,-1,1,1,5,-36,-13
CN=C(NC#N)SCC(=O)c1ccc(Cl)cc1Cl,0,-1,0,20,82*,3
N#CC(c1nc2ccccc2nc1N1CCCCC1)S(=O)(=O)c1ccc(Cl)cc1 (stereo not given),-2,12*,-1,0,11,5
Clc1ccc2nc(N3CCNCC3)nc(-c3ccccc3)c2c1,18*,14*,55*,-4,-50,.
CCOc1ccccc1OCC(=O)Nc1ccc(S(=O)(=O)N(C)C)cc1,-1,-1,-2,-3,-4,-8
CC(=O)Nc1ccc(S(=O)(=O)N2CCN(CCC#N)CC2)cc1,-1,1,-2,6,-5,9
